Data taken from ChEMBL document CHEMBL1127797, “Synthesis of oxadiazolidinedione derivatives as quisqualic acid analogues and their evaluation at a quisqualate-sensitized site in the rat hippocampus” (J Med Chem, 1994).

Legend:
Conditions in all cases: pyramidal neuron
[1] = sensitization of CA1 pyramidal neurons to depolarizations by L-AP6 after exposure to quisqualic acid; format: functional, cell-based, Rattus norvegicus
In short: (§1)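 Male Sprague-Dawley rat (25-60 day) hippocampal slices were perfused at 34 °C. Schaffer collaterals were stimulated with field potential recording in CA1 stratum radiatum. L-AP6 concentration-response curves were run before and after exposure to test compound substituted for quisqualic acid, then after 10 min 2 mM L-α-AA. IC50 for 50% peak-amplitude inhibition was interpolated.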

[2] = ability to directly depolarize CA1 pyramidal neurons of rat hyppocampal slices after exposure to quisqualic acid; format: functional, cell-based
In short: (§2)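 Transverse hippocampal slices from 25-60 day old male Sprague-Dawley rats, preincubated 20-30 min in high Mg2+/low Ca2+ medium. Submerged at 34 °C under 95% O2/5% CO2. Schaffer collaterals stimulated; field potential peak amplitude recorded in CA1 stratum radiatum. Concentration-response curves run before, after 5 min 20 μM quisqualic acid, and after 10 min 2 mM L-α-AA reversal. IC50 interpolated; mean of four experiments.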

[3] = sensitization of CA1 pyramidal neurons to depolarizations by L-AP6 before exposure to quisqualic acid; format: functional, cell-based, Rattus norvegicus; in short: as §1
[4] = sensitization of CA1 pyramidal neurons to depolarizations by L-AP6 after reversal with L-alpha-AA; format: functional, cell-based, Rattus norvegicus; in short: as §1
[5] = ability to directly depolarize CA1 pyramidal neurons of rat hyppocampal slices after reversal with L-alpha-AA; format: functional, cell-based; in short: as §2
[6] = ability to directly depolarize CA1 pyramidal neurons of rat hyppocampal slices before exposure to quisqualic acid; format: functional, cell-based; in short: as §2
[7] = Sensitization of CA1 pyramidal neurons to depolarizations by L-AP6 after reversal with L-alpha-AA; format: functional, cell-based, Rattus norvegicus
In short: (§3)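 Rat (male Sprague-Dawley, 25-60 days) hippocampal slices, submerged, 34 °C, 95% O2/5% CO2; Schaffer collateral stimulation with stratum radiatum CA1 field potential recording. L-AP6 IC50 for 50% inhibition of peak amplitude interpolated from concentration-response curves, mean of four experiments; determined before and after slice exposure to sensitizing agent in place of quisqualic acid, then after 2 mM L-α-AA reversal.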

[8] = Ability to directly depolarize CA1 pyramidal neurons of rat hyppocampal slices before exposure to quisqualic acid; format: functional, cell-based
In short: (§4)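 Transverse hippocampal slices (500 μM as printed) from 25-60 day old male Sprague-Dawley rats, preincubated 20-30 min in high Mg2+/low Ca2+ medium, held at 28 °C. Submerged in microperfusion chamber at 34 °C, 95% O2/5% CO2. Schaffer collateral stimulation, stratum radiatum recording of peak field potential amplitude. IC50 (50% inhibition) interpolated from concentration-response data, mean of four experiments; measured before and after 5 min 20 μM quisqualic acid, then after 10 min 2 mM L-α-AA reversal.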

[9] = Sensitization of CA1 pyramidal neurons to depolarizations by L-AP6 after exposure to quisqualic acid; format: functional, cell-based, Rattus norvegicus
[10] = Ability to directly depolarize CA1 pyramidal neurons of rat hyppocampal slices after exposure to quisqualic acid; format: functional, cell-based; in short: as §4
[11] = Ability to directly depolarize CA1 pyramidal neurons of rat hyppocampal slices after reversal with L-alpha-AA; format: functional, cell-based; in short: as §4
[12] = Sensitization of CA1 pyramidal neurons to depolarizations by L-AP6 before exposure to quisqualic acid; format: functional, cell-based, Rattus norvegicus; in short: as §3
[13] = sensitization of CA1 pyramidal neurons by 2 to depolarizations by L-AP4, L-AP5 and L-AP6 after reversal with L-alpha-AA; format: functional, cell-based, Rattus norvegicus
In short: (§5)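 Rat hippocampal slices were submerged at 34 °C under 95% O2/5% CO2. Stimulating and recording electrodes sat in CA1 stratum radiatum to record extracellular synaptic field potentials. IC50 of L-AP4, L-AP5 and L-AP6 was measured three times: before, after 20 min exposure to 20 mM test compound in place of quisqualic acid, and after 20 min 2 mM L-α-AA.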

[14] = sensitization of CA1 pyramidal neurons by 2 to depolarizations by L-AP4, L-AP5 and L-AP6 before exposure to quisqualic acid; format: functional, cell-based, Rattus norvegicus; in short: as §5
[15] = sensitization of CA1 pyramidal neurons by 2 to depolarizations by L-AP4,L-AP5 and L-AP6 after exposure to quisqualic acid; format: functional, cell-based, Rattus norvegicus; in short: as §5

Structure (SMILES) | IC50 [1] [µM] | IC50 [8] [µM] | IC50 [9] [µM] | IC50 [10] [µM] | IC50 [12] [µM] | IC50 [13] [µM] | IC50 [14] [µM] | further results
N[C@@H](Cn1oc(=O)[nH]c1=O)C(=O)O [QUISQUALATE] | 40 | – | – | – | – | – | – | IC50 [2]: 4 µM; IC50 [3]: > 10000 µM; IC50 [4]: 1900 µM; IC50 [5]: 26 µM; IC50 [6]: 7 µM
O=C(O)[C@@H]1C[C@@H](n2oc(=O)[nH]c2=O)CN1 | – | 1000 | 780 | 530 | > 10000 | – | – | IC50 [7]: > 10000 µM; IC50 [11]: 1100 µM
N[C@@H](CCn1oc(=O)[nH]c1=O)C(=O)O | 170 | – | – | – | – | – | – | IC50 [2]: 5.5 µM; IC50 [3]: 11000 µM; IC50 [4]: 12000 µM; IC50 [5]: 20 µM; IC50 [6]: 9.8 µM
NC(CCCCP(=O)(O)O)C(=O)O (centres undefined) | 170 | – | – | – | – | 12000 | 11000 | –
NC(CCCP(=O)(O)O)C(=O)O (centres undefined) | – | – | – | – | – | 2200 | 2300 | IC50 [15]: 310 µM
O=C(O)CCn1oc(=O)[nH]c1=O | – | > 10000 | > 10000 | > 10000 | > 10000 | – | – | –
N[C@@H](CCP(=O)(O)O)C(=O)O | – | – | – | – | – | 1700 | 1500 | IC50 [15]: 260 µM
O=C(O)[C@@H]1C[C@H](n2oc(=O)[nH]c2=O)CN1 | – | 15 | > 10000 | 14 | > 10000 | – | – | –
NCCn1oc(=O)[nH]c1=O | – | 5400 | > 10000 | 3800 | > 10000 | – | – | –
